Test results taken from ChEMBL document CHEMBL1130181, “Importance of the C-1 substituent in classical cannabinoids to CB2 receptor selectivity: synthesis and characterization of a series of O,2-propano-delta 8-tetrahydrocannabinol analogs” (J Med Chem, 1997).

Key:
Mus musculus [1] = organism: Mus musculus; assay: Dissociation constant of SR-141716A determined in the presence using mouse vas deferens.; assay type: functional
Method in brief: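 Mouse isolated vas deferens, electrically evoked contractions; agonist concentration–response curves run with SR-141716A at 31.62 nM or with Tween 80 vehicle. Kd from (x−1)=B/Kd, where x is the dose ratio. Dose ratios and 95% confidence limits by symmetrical (2+2) dose parallel line assay, using agonist concentration pairs on the steepest part of each curve.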

Mus musculus [2] = organism: Mus musculus; assay: Inhibition of electrically-evoked contractions of mouse vas deferens; assay type: functional
Method in brief: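 Mouse isolated vas deferens; response is drug-induced inhibition of electrically evoked contractions. Drugs mixed with 2 parts Tween 80 by weight and dispersed in 0.9% saline. EC50 with 95% confidence limits from nonlinear regression of log concentration–response curves.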

[3] = biological target: Cannabinoid receptor (Homo sapiens) (UniProt P34972+P21554); assay: Ratio of binding affinities in cannabinoid CB1 receptor against cannabinoid CB2 receptor; assay type: protein assay
Sequence of Cannabinoid receptor (Homo sapiens) (P21554 whole entry, looked up): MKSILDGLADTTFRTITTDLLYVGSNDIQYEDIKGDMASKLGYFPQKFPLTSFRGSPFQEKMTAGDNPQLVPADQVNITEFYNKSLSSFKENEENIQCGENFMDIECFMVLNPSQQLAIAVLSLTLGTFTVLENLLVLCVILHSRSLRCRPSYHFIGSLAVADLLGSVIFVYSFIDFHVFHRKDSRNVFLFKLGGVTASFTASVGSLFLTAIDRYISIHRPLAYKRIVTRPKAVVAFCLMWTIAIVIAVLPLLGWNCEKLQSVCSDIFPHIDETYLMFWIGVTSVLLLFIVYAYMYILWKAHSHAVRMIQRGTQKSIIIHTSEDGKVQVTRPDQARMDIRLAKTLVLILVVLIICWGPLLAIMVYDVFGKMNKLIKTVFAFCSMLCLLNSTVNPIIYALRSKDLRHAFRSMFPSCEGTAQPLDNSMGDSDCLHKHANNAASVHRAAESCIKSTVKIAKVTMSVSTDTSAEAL
Sequence of Cannabinoid receptor (Homo sapiens) (P34972 whole entry, looked up): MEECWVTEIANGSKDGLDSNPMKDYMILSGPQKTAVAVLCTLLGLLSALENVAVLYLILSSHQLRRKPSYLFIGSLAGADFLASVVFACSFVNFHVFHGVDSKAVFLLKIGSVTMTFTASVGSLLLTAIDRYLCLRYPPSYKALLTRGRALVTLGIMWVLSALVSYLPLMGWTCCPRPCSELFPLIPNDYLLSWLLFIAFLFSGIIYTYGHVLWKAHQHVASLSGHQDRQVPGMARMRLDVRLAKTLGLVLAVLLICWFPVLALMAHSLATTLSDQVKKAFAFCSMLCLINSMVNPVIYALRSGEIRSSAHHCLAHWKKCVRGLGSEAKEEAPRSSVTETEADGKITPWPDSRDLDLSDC
Method in brief: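 Ratio of Ki values. CB1 Ki from displacement of 1 nM [3H]CP-55,940 in whole-brain P2 membranes. CB2 Ki from the same radioligand on CHO cells expressing cloned human CB2. Both Ki values from […].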

Cannabinoid receptor 1 = Cannabinoid receptor 1 (Rattus norvegicus, UniProt P20272); assay: Binding affinity for cannabinoid receptor 1.
Sequence of Cannabinoid receptor 1 (P20272 whole entry): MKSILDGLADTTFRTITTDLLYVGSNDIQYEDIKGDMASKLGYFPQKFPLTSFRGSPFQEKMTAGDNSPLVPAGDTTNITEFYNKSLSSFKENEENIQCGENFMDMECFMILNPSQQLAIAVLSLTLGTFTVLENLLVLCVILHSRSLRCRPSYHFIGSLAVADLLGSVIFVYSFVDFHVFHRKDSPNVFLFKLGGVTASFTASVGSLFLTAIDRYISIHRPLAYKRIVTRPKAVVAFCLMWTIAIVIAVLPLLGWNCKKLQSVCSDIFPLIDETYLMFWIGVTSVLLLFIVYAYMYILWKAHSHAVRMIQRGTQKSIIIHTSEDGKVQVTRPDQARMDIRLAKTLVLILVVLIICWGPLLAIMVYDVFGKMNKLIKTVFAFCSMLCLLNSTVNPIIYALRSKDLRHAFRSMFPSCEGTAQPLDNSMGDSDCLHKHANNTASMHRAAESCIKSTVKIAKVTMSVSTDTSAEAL

Mus musculus [4] = assay: Rectal temperature in the mouse model, following intravenous administration of the compound(60 mg/kg), in the tail vein.; assay type: functional
Method in brief: (§1)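 Mice dosed by tail-vein iv injection in 1:1:18 emulphor:ethanol:saline, 0.1 mL/10 g body weight. Tetrad scored for spontaneous activity, tail-flick antinociception, rectal temperature and ring immobility. Values reported as ED50 ± SE from ALLFIT analysis, or as percent effect (temperature change for RT) at the stated dose (mg/kg).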

Mus musculus [5] = assay: Rectal temperature in the mouse model, following intravenous administration of the compound, in the tail vein.at the dose (100 mg/kg); assay type: functional; method in brief: as §1
Mus musculus [6] = assay: Rectal temperature in the mouse model, following intravenous administration (30 mg/kg), in the tail vein.; assay type: functional; method in brief: as §1

Row | SMILES | Kd (Mus musculus [1]) | EC50 (Mus musculus [2]) | Ratio [3] | Ki (Cannabinoid receptor 1) | Temperature (Mus musculus [4]) | Temperature (Mus musculus [5]) | Temperature (Mus musculus [6])
1 | CCCCCc1cc2c(c3c1CCCO3)C1C[C@@H](O)CC[C@H]1C(C)(C)O2 (stereo partly drawn) | 1.67 nM | 83.5 nM | – | – | – | – | –
2 | CCCCCc1cc2c(c3c1CCCO3)C1C[C@H](O)CC[C@H]1C(C)(C)O2 (stereo partly drawn) | 1.67 nM | 8.35 nM | – | – | – | – | –
3 | CCCCCc1cc2c(c3c1CCCO3)C1CC(=O)CC[C@H]1C(C)(C)O2 (stereo partly drawn) | 1.72 nM | 7.23 nM | 3.9 | 90 nM | -2.9 °C | – | –
4 | CCCCCc1cc2c(c3c1CCCO3)C1CC=CC[C@H]1C(C)(C)O2 (stereo partly drawn) | 2.97 nM | 16.5 nM | 2.8 | 364 nM | – | -1.2 °C | –
5 | C=C1CC[C@@H]2C(C1)c1c(cc(CCCCC)c3c1OCCC3)OC2(C)C (stereo partly drawn) | 2.49 nM | 28.6 nM | 4.4 | – | – | – | -3.6 °C
